Measured values from article PMC4324449 (ACS Chemical Biology, 2014).

What was measured:
[1] = Self-association by concentration-dependent UV–vis absorption; assay type: physicochemical; details: for self-association by UV–vis, in words: concentration-dependent λmax, Tris buffer pH 7.4
How it was run: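 Absorption spectra recorded over a foldamer dilution series in 10 or 1 mm cuvettes. λmax plotted against concentration and fitted to a monomer-hexamer equilibrium, with monomer and hexamer λmax as fitted variables. Salt series run in 0.05 M Tris, pH 7.4, at varying NaCl, with all salt conditions fitted globally.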

[2] = Self-association by ITC heats of dilution; assay type: physicochemical; details: dilution in TBS, 25 °C
How it was run: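 Heats of dilution at 25 °C. Foldamer at 1 mM in TBS (0.050 M Tris, 0.150 M NaCl, pH 7.4) injected serially into TBS in the calorimetric cell. Heat per injection taken from the integrated peak area, normalized over accumulated additions and plotted against final foldamer concentration. Fitted to a monomer-dimer-hexamer or monomer-hexamer model, depending on the foldamer.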

Row | pK(hex-mon) UV–vis ([1]; concentration dependence of λmax in TBS pH 7.4, monomer-hexamer fit, K in M5) | self-assembly by ITC, in words [2] | Substance | self-association by UV–vis, in words [1]
1 | – | – | (D-Cit-Sal)4-CONH2 [Compound 7] | did not appear to show significant dissociation
2 | <15 | – | (Lys-Sal)3-CONH2 [Compound 8] | did not show any spectral changes at concentrations as high as 500 μM
3 | – | very weak to no self-assembly | (Lys-Sal)4-COOH [Compound 2] | did not appear to associate at all over this concentration range
